Laboratory results reported in ChEMBL document CHEMBL1125077, “Synthetic and computer-assisted analyses of the pharmacophore for the benzodiazepine receptor inverse agonist site” (J Med Chem, 1990).

The compounds below were run against GABA-A receptor; anion channel (assay: In vitro inhibition of 3[H]Diazepam binding to Benzodiazepine receptor from rat cerebral cortical membranes).
Assay type: cell membranes, Membrane
How it was run: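 Rat cerebral cortex (decapitation) homogenized in 50 mM Tris-HCl pH 7.4, spun 20000g 20 min at 4 °C, washed three times, resuspended in 50 volumes buffer. Incubated with [3H]diazepam (final 2 nM) at 4 °C for 120 min, then filtered on GF/B with ice-cold buffer washes. Nonspecific binding taken with 10 μM flunitrazepam. IC50 from Hill plots, at least six inhibitor concentrations, mean of three or more experiments.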

Structure (SMILES)	IC50
CCOC(=O)c1cc2c3ccccc3c(N=O)c-2c[nH]1	5000 nM
COC(=O)c1cc2c3ccccc3n3c(=O)ccc(n1)c23	100 nM
CC(C)(C)OC(=O)c1cc2c3ccccc3nc-2c[nH]1	10 nM
CCOC(=O)c1cc2c(cn1)[nH]c1ccccc12	5 nM
CCc1nc(C(=O)OC)cc2c1[nH]c1ccccc12	7540 nM
CC(C)Oc1cc2c(cn1)[nH]c1ccccc12	500 nM
CCCCOc1cc2c(cn1)[nH]c1ccccc12	98 nM
CCCC(=O)c1cc2c(cn1)[nH]c1ccccc12	2.8 nM
CCCCc1cc2c(cn1)[nH]c1ccccc12	245 nM
c1ccc2c(c1)[nH]c1c2ccc2[nH]c3ccccc3c21	1970 nM
CCOC(=O)c1cc2c(cn1)sc1ccccc12	1700 nM
Cc1ccc2c(c1)[nH]c1c3c4ccccc4nc-3c[nH]c12	10 nM
CCOC(=O)c1cc2c(cn1)Cc1ccccc1-2	680 nM
CCOC(=O)c1cc2c(cn1)nc(O)c1ccccc12	2400 nM
CC(C)(C)COC(=O)c1cc2c3ccccc3nc-2c[nH]1	750 nM
Cc1cccc2[nH]c3c4c5ccccc5nc-4c[nH]c3c12	6860 nM
CCOC(=O)c1cc2c(cn1)oc1ccccc12	9200 nM
COC(=O)c1cc2c3ccccc3n(C(C)=O)c2cn1	9 nM
C[n+]1cc2[nH]c3ccccc3c2c2[nH]c3ccccc3c21	4660 nM
CCc1nc2c3ccccc3[nH]c2c2c1[nH]c1ccccc12	285 nM
COC(=O)c1cc2[nH]c3ccccc3c2cn1	653 nM
Cc1nccc2c1[nH]c1ccccc12 [HARMAN]	12400 nM

These compounds were tested against GABA-A receptor; anion channel (assay: In vitro inhibition of 3[H]Diazepam binding to Benzodiazepine receptor from rat cerebral cortical membranes; value ranges from 4-12 nM).
Assay type: cell membranes, Membrane

Structure (SMILES)	IC50
S=C=Nc1cc2c3ccccc3nc-2c[nH]1	4 nM
